The target of series [1] is T1, Bifunctional epoxide hydrolase 2 (Homo sapiens, UniProt P34913).
T1 sequence (P34913 whole entry): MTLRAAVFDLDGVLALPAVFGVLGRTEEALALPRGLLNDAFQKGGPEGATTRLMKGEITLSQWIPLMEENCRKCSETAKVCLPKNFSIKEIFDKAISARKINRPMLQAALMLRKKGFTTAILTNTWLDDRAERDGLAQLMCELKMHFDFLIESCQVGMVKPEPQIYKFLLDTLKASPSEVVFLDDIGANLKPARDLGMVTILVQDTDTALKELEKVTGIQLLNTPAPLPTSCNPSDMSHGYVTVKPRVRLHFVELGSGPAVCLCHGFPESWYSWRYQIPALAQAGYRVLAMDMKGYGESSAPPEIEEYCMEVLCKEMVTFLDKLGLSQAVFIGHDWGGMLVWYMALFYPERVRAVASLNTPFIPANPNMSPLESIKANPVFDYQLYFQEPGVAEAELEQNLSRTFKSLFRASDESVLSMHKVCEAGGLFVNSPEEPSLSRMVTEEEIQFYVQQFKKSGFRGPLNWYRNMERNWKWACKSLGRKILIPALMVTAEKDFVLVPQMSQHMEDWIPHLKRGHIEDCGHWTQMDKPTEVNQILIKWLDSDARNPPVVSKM
In words: Inhibition of recombinant human soluble epoxide hydrolase using CMNPC as substrate by kinetic fluorescent assay. The gist of the method: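 Recombinant purified human sEH, CMNPC substrate, kinetic fluorescence read-out; IC50 derived. Where reported, values are the mean ± standard deviation of three separate measurements.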

Series [2] can be described thus: Solubility of compound in sodium phosphate buffer at pH 7.4. The format is physicochemical. The method, boiled down:
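Measured in 0.1 M sodium phosphate buffer, pH 7.4, containing 1% DMSO; reported as a concentration range bracketing the solubility limit (μM).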

Series [3] in a line: Metabolic stability in human liver microsomes assessed as compound remaining at 1 uM after 30 mins by LC/MS/MS analysis in absence of NADPH generating system. The format is ADME. The following applies: read-out: Stability. The method, boiled down:
(§1)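 Compound at 1 μM incubated with human liver microsomes (1 mg/mL) at 37°C for 30 minutes, with or without an NADPH generating system. Read-out is percent of compound remaining. Values are the average of triplicates ± standard deviation.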

The nature of series [4]: Metabolic stability in human liver microsomes assessed as compound remaining at 1 uM after 30 mins by LC/MS/MS analysis in presence of NADPH generating system. The format is ADME. The following applies: read-out: Stability. The method, boiled down:
as §1

≈ marks a conversion by molar mass, not a printed value.

For the molecule `Cc1ccc(-c2cc(CNC(=O)NCC34CC5CC(CC(C5)C3)C4)no2)cc1`, in series [1], the IC50 is 0.0154 µM. This molecule displayed a solubility in series [2] of 75 µM (≈ 28.5 µg/mL). The remaining at 0.5 h, 1 µM was found to be 97% in series [3] and 0.4% in series [4].
Taken in the same sequence, the figures for `COc1ccc(-c2cc(CNC(=O)NCC34CC5CC(CC(C5)C3)C4)no2)cc1` were 0.0129 µM, 100 µM (≈ 39.6 µg/mL), 87% and 0.8%.
The corresponding values for `O=C(NCc1cc(-c2ccco2)on1)NCC12CC3CC(CC(C3)C1)C2` are 0.0049 µM, 75 µM (≈ 26.7 µg/mL), 91% and 0.4%.
Consider `Cc1cc(CNC(=O)NCC23CC4CC(CC(C4)C2)C3)on1`, for which the IC50 in series [1] is 0.0067 µM. This molecule had a solubility in series [2] of 450 µM (≈ 137 µg/mL). Besides, the values for the remaining at 0.5 h, 1 µM in series [3] and in series [4] were 72% and 2.9%, respectively.
For `CCc1cc(CNC(=O)NCC23CC4CC(CC(C4)C2)C3)on1`, the half-maximal inhibitory concentration (IC50) in series [1] was 0.0294 µM. The solubility in series [2] is 300 µM (≈ 95.2 µg/mL).
The corresponding values for `CC(C)c1cc(CNC(=O)NCC23CC4CC(CC(C4)C2)C3)on1` are 0.0446 µM and 125 µM (≈ 41.4 µg/mL).
For `O=C(NCc1cc(-c2cccc(F)c2)no1)NCC12CC3CC(CC(C3)C1)C2`, in series [1], the IC50 turned out to be 0.0166 µM. In series [2], this molecule had a solubility of 75 µM (≈ 28.8 µg/mL). Moreover, the remaining at 0.5 h, 1 µM in series [3] is 97%; in series [4] it was 0.3%.
Regarding `O=C(NCc1cc(-c2ccc(F)cc2)no1)NCC12CC3CC(CC(C3)C1)C2`, the IC50 in series [1] stood at 0.0105 µM. In series [2], the solubility was found to be 50 µM (≈ 19.2 µg/mL).
Taken in the same sequence, the figures for `CC(C)c1cc(CN(C)C(=O)NCC23CC4CC(CC(C4)C2)C3)no1` were 0.576 µM and 200 µM (≈ 69.1 µg/mL).
With `Cc1cc(C2CCCN2C(=O)NCC23CC4CC(CC(C4)C2)C3)no1` (stereo unspecified), the half-maximal inhibitory concentration (IC50) in series [1] was determined as 0.524 µM. This molecule also had a solubility in series [2] of 525 µM (≈ 180 µg/mL).
With `CC(C)c1cc(C2CCCN2C(=O)NCC23CC4CC(CC(C4)C2)C3)no1` (stereo unspecified), the 50% inhibitory concentration (IC50) in series [1] was 0.247 µM. The same molecule yielded a solubility in series [2] of 250 µM (≈ 92.9 µg/mL).
The corresponding values for `CC(C)c1cc(CN(C)C(=O)NCC23CC4CC(CC(C4)C2)C3)on1` are 0.191 µM and 350 µM (≈ 121 µg/mL).
Taken in the same sequence, the figures for `Cc1cc(C2CCCN2C(=O)NCC23CC4CC(CC(C4)C2)C3)on1` (stereo unspecified) were 0.091 µM and 575 µM (≈ 197 µg/mL).
As to `Cc1ccc(-c2cc(CNC(=O)NC34CC5CC(C)(CC(C)(C5)C3)C4)no2)cc1`, in series [1], the half-maximal inhibitory concentration (IC50) is 0.0258 µM. The molecule further yielded a solubility in series [2] of 125 µM (≈ 49.2 µg/mL). The remaining at 0.5 h, 1 µM in series [3] turned out to be 115%; in series [4], 0.4%.
Taken in the same sequence, the figures for `COc1ccc(-c2cc(CNC(=O)NC34CC5CC(C)(CC(C)(C5)C3)C4)no2)cc1` were 0.015 µM, 25 µM (≈ 10.2 µg/mL), 102% and 0.4%.
The corresponding values for `CC12CC3CC(C)(C1)CC(NC(=O)NCc1cc(-c4ccco4)on1)(C3)C2` are 0.0041 µM, 75 µM (≈ 27.7 µg/mL), 95% and 0.3%.
The corresponding values for `Cc1cc(CNC(=O)NC23CC4CC(C)(CC(C)(C4)C2)C3)on1` are 0.123 µM, 200 µM (≈ 63.5 µg/mL), 83% and 0.1%.
In the case of `CC12CC3CC(C)(C1)CC(NC(=O)NCc1cc(-c4cccc(F)c4)no1)(C3)C2`, the IC50 in series [1] is 0.017 µM. The molecule also registered a solubility in series [2] of 75 µM (≈ 29.8 µg/mL). Moreover, the remaining at 0.5 h, 1 µM turned out to be 92% in series [3] and 0.4% in series [4].

These data come from ChEMBL document CHEMBL3632545, “1,3-Disubstituted and 1,3,3-trisubstituted adamantyl-ureas with isoxazole as soluble epoxide hydrolase inhibitors” (Bioorg Med Chem Lett, 2015).
